Reference: ChEMBL document CHEMBL1125286, “Zatosetron, a potent, selective, and long-acting 5HT3 receptor antagonist: synthesis and structure-activity relationships” (J Med Chem, 1992)

Tests used:
[1] = target: T1, Serotonin 3 (5-HT3) receptor (Rattus norvegicus) (UniProt P35563+Q9JJ16); experiment: 5-hydroxytryptamine 3 receptor antagonistic activity was measured by the inhibition of 5H+ T-induced bradycardia after iv administration of 1000 ug/kg dose in urethane-anesthetized rats; assay type: functional, organism-based
Method in brief: (§1)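 Urethane-anesthetized rats. First 5HT challenge 30 μg/kg iv gives a transient bradycardia. Once heart rate is back at steady state (≤5 min), test compound or saline goes in via the femoral vein. 5HT 30 μg/kg iv is repeated 15 min later. % inhibition is the difference between first and second bradycardia at peak, each animal its own control. Means ± SEM, groups of 3–16 rats.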

[2] = target: T1, Serotonin 3 (5-HT3) receptor (Rattus norvegicus); experiment: 5-hydroxytryptamine 3 receptor antagonistic activity was measured by the inhibition of 5H+ T-induced bradycardia after iv administration of 3 ug/kg dose in urethane-anesthetized rats; assay type: functional, organism-based
Method in brief: (§2)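 Urethane-anesthetized rats; antagonist or saline given iv via femoral vein after heart rate settled (≤5 min) from an initial 5HT challenge (30 µg/kg iv). 5HT was given again 15 min later. Peak bradycardia measured, each rat its own control; % inhibition = difference between first and second responses. Groups of 3–16 rats, means ± SEM.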

[3] = target: T1, Serotonin 3 (5-HT3) receptor (Rattus norvegicus); experiment: Compound was tested for the inhibition of 5-HT-induced bradycardia after intravenous administration of 0.3 ug/kg dose in urethane-anesthetized rats; assay type: functional, organism-based; method in brief: as §2
[4] = target: T1, Serotonin 3 (5-HT3) receptor (Rattus norvegicus); experiment: Compound was tested for the inhibition of 5-HT-induced bradycardia after intravenous administration of 1 ug/kg dose in urethane-anesthetized rats; assay type: functional, organism-based; method in brief: as §2
[5] = target: T1, Serotonin 3 (5-HT3) receptor (Rattus norvegicus); experiment: Compound was tested for the inhibition of 5-HT-induced bradycardia after peroral administration of 0.03 mg/kg dose in urethane-anesthetized rats at 1 hour; assay type: functional, organism-based; parameters: dose 0.03 mg/kg
Method in brief: (§3)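 Duration study: antagonist or vehicle gavaged to conscious fasted rats (5 mL/kg). Rats were urethane-anesthetized and surgically prepared, then challenged with 5HT 0.03 mg/kg iv at the stated time after dosing. Vehicle-treated rats served as controls. Peak inhibition of bradycardia recorded in groups of 3–11, means ± SEM.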

[6] = target: T1, Serotonin 3 (5-HT3) receptor (Rattus norvegicus); experiment: Compound was tested for the inhibition of 5-HT-induced bradycardia after peroral administration of 0.03 mg/kg dose in urethane-anesthetized rats at 16 hour; assay type: functional, organism-based; parameters: dose 0.03 mg/kg; method in brief: as §3
[7] = target: T1, Serotonin 3 (5-HT3) receptor (Rattus norvegicus); experiment: Compound was tested for the inhibition of 5-HT-induced bradycardia after peroral administration of 0.03 mg/kg dose in urethane-anesthetized rats at 3 hour; assay type: functional, organism-based; parameters: dose 0.03 mg/kg; method in brief: as §3
[8] = target: T1, Serotonin 3 (5-HT3) receptor (Rattus norvegicus); experiment: Compound was tested for the inhibition of 5-HT-induced bradycardia after peroral administration of 0.03 mg/kg dose in urethane-anesthetized rats at 6 hour; assay type: functional, organism-based; parameters: dose 0.03 mg/kg; method in brief: as §3
[9] = target: T1, Serotonin 3 (5-HT3) receptor (Rattus norvegicus); experiment: Compound was tested for the inhibition of 5-HT-induced bradycardia after peroral administration of 10 ug/kg dose in urethane-anesthetized rats; assay type: functional, organism-based
Method in brief: (§4)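 Fasted rats gavaged (5 mL/kg) with antagonist or vehicle (distilled water). Urethane anesthesia and surgical preparation followed, 15–20 min before 5HT challenge. 5HT 30 µg/kg iv given 1 h after dosing, with vehicle-treated rats as controls. Peak % inhibition of bradycardia in groups of 3–11, means ± SEM.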

[10] = target: T1, Serotonin 3 (5-HT3) receptor (Rattus norvegicus); experiment: Compound was tested for the inhibition of 5-HT-induced bradycardia after peroral administration of 3 ug/kg dose in urethane-anesthetized rats; assay type: functional, organism-based; method in brief: as §4
[11] = target: T1, Serotonin 3 (5-HT3) receptor (Rattus norvegicus); experiment: Compound was tested for the inhibition of 5-HT-induced bradycardia after peroral administration of 30 ug/kg dose in urethane-anesthetized rats; assay type: functional, organism-based; method in brief: as §4
[12] = target: T1, Serotonin 3 (5-HT3) receptor (Rattus norvegicus); experiment: Inhibition of 5-HT-induced bradycardia by 5-hydroxytryptamine 3+; assay type: functional
[13] = target: T1, Serotonin 3 (5-HT3) receptor (Rattus norvegicus); experiment: Compound was tested for the inhibition of 5-HT-induced bradycardia after peroral administration of 0.03 mg/kg dose in urethane-anesthetized rats at 0.05 hour; assay type: functional, organism-based; parameters: dose 0.03 mg/kg; conditions: in the assay text read “0.5 hour” for “0.05 hour”; method in brief: as §3
[14] = test system: Serotonin 3 receptor (Cavia porcellus); experiment: In vitro binding affinity was measured for 5-hydroxytryptamine 3 receptor in the guinea pig ileum.
[15] = target: T1, Serotonin 3 (5-HT3) receptor (Rattus norvegicus); experiment: Compound was tested for the inhibition of 5-HT-induced bradycardia after peroral administration in urethane-anesthetized rats
[16] = target: T1, Serotonin 3 (5-HT3) receptor (Rattus norvegicus); experiment: 5-hydroxytryptamine 3 receptor antagonistic activity measured by inhibition of 5-HT-induced bradycardia (iv administration 10 ug/kg dose in urethane-anesthetized rats); assay type: functional, organism-based; method in brief: as §1
[17] = target: T1, Serotonin 3 (5-HT3) receptor (Rattus norvegicus); experiment: 5-hydroxytryptamine 3 receptor antagonistic activity as inhibition of 5-HT-induced bradycardia after iv administration of 100 ug/kg dose in urethane-anesthetized rats; assay type: functional, organism-based; method in brief: as §1
[18] = target: T1, Serotonin 3 (5-HT3) receptor (Rattus norvegicus); experiment: Compound was tested for the inhibition of 5-HT-induced bradycardia after peroral administration of 100 ug/kg dose in urethane-anesthetized rats; assay type: functional, organism-based; method in brief: as §4
[19] = target: T1, Serotonin 3 (5-HT3) receptor (Rattus norvegicus); experiment: Compound was tested for the inhibition of 5-HT-induced bradycardia after peroral administration of 1000 ug/kg dose in urethane-anesthetized rats; assay type: functional, organism-based; method in brief: as §4
[20] = target: T1, Serotonin 3 (5-HT3) receptor (Rattus norvegicus); experiment: Compound was tested for the inhibition of 5-HT-induced bradycardia after peroral administration of 0.3 mg/kg at 0.5 hours in urethane-anesthetized rats; assay type: functional, organism-based; parameters: dose 0.3 mg/kg; conditions: at 0.3 mg/kg
Method in brief: (§5)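 Duration study. Antagonist or vehicle is given by oral gavage to conscious rats. Rats are then urethane-anesthetized, surgically prepared and challenged with 5HT 0.03 mg/kg iv at the stated time after dosing. Peak inhibition of bradycardia is measured against vehicle-treated controls. Means ± SEM, groups of 3–11 rats.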

[21] = target: T1, Serotonin 3 (5-HT3) receptor (Rattus norvegicus); experiment: Compound was tested for the inhibition of 5-HT-induced bradycardia after peroral administration of 0.3 mg/kg at 1 hour in urethane-anesthetized rats; assay type: functional, organism-based; parameters: dose 0.3 mg/kg; conditions: at 0.3 mg/kg; method in brief: as §5
[22] = target: T1, Serotonin 3 (5-HT3) receptor (Rattus norvegicus); experiment: Compound was tested for the inhibition of 5-HT-induced bradycardia after peroral administration of 0.3 mg/kg at 3 hours in urethane-anesthetized rats; assay type: functional, organism-based; parameters: dose 0.3 mg/kg; conditions: at 0.3 mg/kg; method in brief: as §5
[23] = target: T1, Serotonin 3 (5-HT3) receptor (Rattus norvegicus); experiment: Compound was tested for the inhibition of 5-HT-induced bradycardia after peroral administration of 0.3 mg/kg at 6 hours in urethane-anesthetized rats; assay type: functional, organism-based; parameters: dose 0.3 mg/kg; conditions: at 0.3 mg/kg; method in brief: as §5
[24] = target: T1, Serotonin 3 (5-HT3) receptor (Rattus norvegicus); experiment: 5-hydroxytryptamine 3 receptor antagonistic activity was measured by the inhibition of 5-HT-induced bradycardia after iv administration of 1000 ug/kg dose in urethane-anesthetized rats; assay type: functional, organism-based; method in brief: as §1
[25] = target: T1, Serotonin 3 (5-HT3) receptor (Rattus norvegicus); experiment: Compound was tested for the inhibition of 5-HT-induced bradycardia after intravenous administration of 30 ug/kg dose in urethane-anesthetized rats; assay type: functional, organism-based; method in brief: as §1
[26] = target: T1, Serotonin 3 (5-HT3) receptor (Rattus norvegicus); experiment: 5-hydroxytryptamine 3 receptor antagonistic activity was measured by the inhibition of 5H+ T-induced bradycardia after iv administration of 1000 ug/kgetized rats; assay type: functional, organism-based; method in brief: as §1
[27] = target: T1, Serotonin 3 (5-HT3) receptor (Rattus norvegicus); experiment: 5-hydroxytryptamine 3 receptor antagonistic activity was measured by the inhibition of 5H+ T-induced bradycardia after po administration of 100 ug/kg dose in urethane-anesthetized rats; assay type: functional, organism-based
Method in brief: (§6)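 Fasted rats dosed by gavage (5 mL/kg) with compound or distilled-water vehicle. Urethane anesthesia and surgical preparation 15–20 min before challenge. 5HT 0.03 mg/kg iv given 1 h after dosing. Peak bradycardia is compared with vehicle-treated controls. Means ± SEM, groups of 3–11 rats.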

[28] = target: T1, Serotonin 3 (5-HT3) receptor (Rattus norvegicus); experiment: 5-hydroxytryptamine 3 receptor antagonistic activity was measured by the inhibition of 5H+ T-induced bradycardia after po administration of 1000 ug/kg dose in urethane-anesthetized rats; assay type: functional, organism-based; method in brief: as §6
[29] = target: T1, Serotonin 3 (5-HT3) receptor (Rattus norvegicus); experiment: 5-hydroxytryptamine 3 receptor antagonistic activity was measured by the inhibition of 5H+ T-induced bradycardia after po administration of 30 ug/kg dose in urethane-anesthetized rats; assay type: functional, organism-based; method in brief: as §6
[30] = target: T1, Serotonin 3 (5-HT3) receptor (Rattus norvegicus); experiment: 5-hydroxytryptamine 3 receptor antagonistic activity was measured by the inhibition of 5H+ T-induced bradycardia after po administration of 300 ug/kg dose in urethane-anesthetized rats; assay type: functional, organism-based; method in brief: as §6
[31] = target: T1, Serotonin 3 (5-HT3) receptor (Rattus norvegicus); experiment: Compound was tested for the inhibition of 5-HT-induced bradycardia after peroral administration of 1 mg/kg at 0.5 hours in urethane-anesthetized rats; assay type: functional, organism-based; parameters: dose 1 mg/kg; conditions: at 1 mg/kg; method in brief: as §3
[32] = target: T1, Serotonin 3 (5-HT3) receptor (Rattus norvegicus); experiment: Compound was tested for the inhibition of 5-HT-induced bradycardia after peroral administration of 1 mg/kg at 3 hours in urethane-anesthetized rats; assay type: functional, organism-based; parameters: dose 1 mg/kg; conditions: at 1 mg/kg; method in brief: as §3
[33] = target: T1, Serotonin 3 (5-HT3) receptor (Rattus norvegicus); experiment: Compound was tested for the inhibition of 5-HT-induced bradycardia after peroral administration of 1 mg/kg at 1 hour in urethane-anesthetized rats; assay type: functional, organism-based; parameters: dose 1 mg/kg; conditions: at 1 mg/kg; method in brief: as §3

CN1C2CCC1CC(OC(=O)c1ccc3c(c1)oc1ccccc13)C2 (stereo not given)
inhibition [1]: 1.5%

CN1[C@@H]2CC[C@H]1C[C@@H](NC(=O)c1cc(Cl)cc3c1OC(C)(C)C3)C2 (stereo in doubt)
inhibition [2]: 84.4%
inhibition [3]: 10.8%
inhibition [4]: 66.2%
inhibition [5]: 77.6%
inhibition [6]: 0%
inhibition [7]: 61.1%
inhibition [8]: 81.4%
inhibition [9]: 57.1%
inhibition [10]: 19.1%
inhibition [11]: 77.6%
ED50 [12]: 0.9 µg/kg
inhibition [13]: 86.4%
-Log KB [14]: 8.78
ED50 [15]: 9.2 µg/kg

CC1Cc2cccc(C(=O)OC3CC4CCC(C3)N4C)c2O1 (stereo not given)
inhibition [16]: 30.6%

CN1[C@@H]2CC[C@H]1C[C@@H](OC(=O)c1c[nH]c3ccccc13)C2
inhibition [17]: 70.6%
inhibition [2]: 54.2%
inhibition [4]: 20.1%
inhibition [18]: 39.8%
inhibition [19]: 85%
inhibition [9]: 0.1%
ED50 [12]: 3.1 µg/kg
inhibition [20]: 86.6%
inhibition [21]: 77.4%
inhibition [22]: 65.2%
inhibition [23]: 17.4%
ED50 [15]: 127 µg/kg

CN1C2CCC1CC(OC(=O)c1ccc(OC(F)(F)F)cc1)C2 (stereo not given)
inhibition [24]: 4.7%

CC1Cc2cccc(C(=O)NC3CC4CCC(C3)N4C)c2O1 (stereo not given)
inhibition [16]: 22.3%
inhibition [17]: 87.6%

CN1C2CCC1CC(OC(=O)c1ccccc1-c1ccccc1)C2 (stereo not given)
inhibition [24]: 47.3%

CC1Oc2c(C(=O)OC3CC4CCC(C3)N4C)cccc2C1C (stereo in doubt; 26)
inhibition [16]: 29.9%
inhibition [2]: 1.8%
inhibition [25]: 78.7%

CN1C2CCC1CC(OC(=O)c1cccc3c1Cc1ccccc1-3)C2 (stereo not given)
inhibition [1]: 51%

CN1C2CCC1CC(OC(=O)c1cccc3oc4ccccc4c13)C2 (stereo not given)
inhibition [16]: 0%
inhibition [17]: 12.4%
inhibition [26]: 66.3%

Cc1cc2c(c(C(=O)OC3CC4CCC(C3)N4C)c1)OCC2 (stereo not given)
inhibition [16]: 28.8%
inhibition [17]: 67.2%

CC1Oc2c(C(=O)OC3CC4CCC(C3)N4C)cccc2C1C (stereo in doubt; 27)
inhibition [16]: 32.7%
inhibition [2]: 35.6%
inhibition [25]: 47.3%

CN1[C@@H]2CC[C@H]1C[C@@H](OC(=O)c1cc(Cl)cc(Cl)c1)C2
inhibition [16]: 9.7%
inhibition [17]: 71.4%

Cc1nccn1CC1CCc2c(c3ccccc3n2C)C1=O (stereo not given)
inhibition [27]: 18.2%
inhibition [28]: 73.4%
inhibition [29]: 0.3%
inhibition [30]: 55.1%
ED50 [12]: 3.3 µg/kg
inhibition [31]: 74.3%
inhibition [32]: 6.5%
inhibition [33]: 73.4%
ED50 [15]: 316 µg/kg

CN1C2CCC1CC(NC(=O)c1ccc(Cl)c3c1OC(C)(C)C3)C2 (stereo not given)
inhibition [16]: 1.9%

CN1C2CCC1CC(NC(=O)c1ccc3c(c1)OC(C)(C)C3)C2 (stereo not given)
inhibition [16]: 0%

Cc1coc2c(C(=O)OC3CC4CCC(C3)N4C)cccc12 (stereo not given)
inhibition [16]: 7.7%

CN1C2CCC1CC(CC(=O)c1ccccc1)C2 (stereo not given)
inhibition [17]: 31.3%

CN1C2CCC1CC(NC(=O)c1cccc3c1CC(C)(C)O3)C2 (stereo not given)
inhibition [16]: 2.1%
